Converted amounts (≈) assume the structure as drawn. The source made the active and inactive calls. The rule behind the calls is not given here.
Columns and labels:
Vibrio parahaemolyticus = assay: Antibacterial activity against Vibrio parahaemolyticus ATCC 17802 assessed as growth inhibition; assay type: functional
Outline: (§1)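 In vitro antibacterial test against each listed strain. Activity is reported as MIC (μM), with ciprofloxacin as the positive control.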

Staphylococcus aureus = assay: Antibacterial activity against Staphylococcus aureus ATCC 27154 assessed as growth inhibition; assay type: functional; outline: as §1
Vibrio anguillarum = assay: Antibacterial activity against Vibrio anguillarum ATCC 19019 assessed as growth inhibition; assay type: functional; outline: as §1
[1] = test system: Staphylococcus epidermidis; assay: Antibacterial activity against Staphylococcus epidermidis ATCC 12228 assessed as growth inhibition; assay type: functional; outline: as §1
Pseudomonas putida = assay: Antibacterial activity against Pseudomonas putida ATCC 17848 assessed as growth inhibition; assay type: functional; outline: as §1
HL-60 = assay: Cytotoxicity against human HL60 cells assessed as inhibition of cell viability by MTT assay; assay type: functional, cell-based
K562 = assay: Cytotoxicity against human K562 cells assessed as inhibition of cell viability by MTT assay; assay type: functional, cell-based
[2] = test system: Staphylococcus epidermidis; assay: Ratio of ciprofloxacin MIC to compound MIC for Staphylococcus epidermidis ATCC 12228; assay type: functional
Bacillus cereus = assay: Antibacterial activity against Bacillus cereus ACCC 11077 assessed as growth inhibition; assay type: functional, organism-based; outline: as §1
Micrococcus = assay: Antibacterial activity against Micrococcus tetragenus ATCC 13623 assessed as growth inhibition; assay type: functional, organism-based; outline: as §1
Escherichia coli = assay: Antibacterial activity against Escherichia coli ATCC 25922 assessed as growth inhibition; assay type: functional, organism-based; outline: as §1

SMILES	MIC (Staphylococcus aureus) [µM]	MIC (Vibrio anguillarum) [µM]	MIC [1] [µM]	MIC (Pseudomonas putida) [µM]	MIC (Vibrio parahaemolyticus) [µM]	IC50 (HL-60) [µM]	IC50 (K562) [µM]	Ratio [2]	growth inhibition (GI) (Vibrio parahaemolyticus)	growth inhibition (GI) (Staphylococcus aureus)	growth inhibition (GI) (Vibrio anguillarum)	growth inhibition (GI) [1]	growth inhibition (GI) (Pseudomonas putida)	growth inhibition (GI) (Bacillus cereus)	growth inhibition (GI) (Micrococcus)	growth inhibition (GI) (Escherichia coli)
CCCCCOc1cc(C)cc(Oc2cc(C)cc(OCCCCC)c2)c1	> 100	> 100	> 100	> 100	100 (≈ 37.1 µg/mL)											
CCCOc1cc(C)cc(Oc2cc(C)cc(O)c2)c1	46 (≈ 12.5 µg/mL)	23 (≈ 6.26 µg/mL)	46 (≈ 12.5 µg/mL)	100 (≈ 27.2 µg/mL)	2.87 (≈ 0.782 µg/mL)											
Cc1cc(O)cc(Oc2cc(C)cc(OC(=O)c3ccccc3)c2)c1	> 100	> 100	18.7 (≈ 6.25 µg/mL)	> 100	18.7 (≈ 6.25 µg/mL)											
Cc1c(Br)c(O)c(Br)c(Oc2c(Br)c(C)c(Br)c(O)c2Br)c1Br	1.11 (≈ 0.781 µg/mL)	1.11 (≈ 0.781 µg/mL)	0.556 (≈ 0.391 µg/mL)	1.11 (≈ 0.781 µg/mL)	1.11 (≈ 0.781 µg/mL)			5								
C=CC(C)(C)[C@]1(C[C@@H]2NC(=O)[C@@]3(OC)CCCN3C2=O)C(=O)Nc2c1ccc1c2C=CC(C)(C)O1						> 10	> 10		inactive	inactive	inactive	inactive	inactive	inactive	inactive	inactive
C=CC(C)(C)[C@]1(C[C@@H]2NC(=O)[C@@]3(O)CCCN3C2=O)C(=O)Nc2c1ccc1c2C=CC(C)(C)O1						> 10	> 10		inactive	inactive	inactive	inactive	inactive	inactive	inactive	inactive
O=C(O)c1cn(C2CC2)c2cc(N3CCNCC3)c(F)cc2c1=O [CIPROFLOXACIN]	0.78 (≈ 0.258 µg/mL)	0.0975 (≈ 0.0323 µg/mL)		0.195 (≈ 0.0646 µg/mL)	0.195 (≈ 0.0646 µg/mL)											
COc1cc(C)cc(Oc2cc(C)cc(OC)c2OC)c1O [CORDYOL D]	> 100	> 100	> 100	> 100	> 100	> 10	> 10									
COc1cc(C)cc(Oc2cc(C)cc(O)c2)c1 [CORDYOL E]	51.2 (≈ 12.5 µg/mL)	25.6 (≈ 6.25 µg/mL)	25.6 (≈ 6.25 µg/mL)	51.2 (≈ 12.5 µg/mL)	51.2 (≈ 12.5 µg/mL)	> 10	> 10									
C=CC(C)(C)[C@]1(C[C@@H]2NC(=O)C3=CCCN3C2=O)C(=O)Nc2c1ccc1c2C=CC(C)(C)O1 [DEHYDRONOTOAMIDE C]						> 10	> 10		inactive	inactive	inactive	inactive	inactive	inactive	inactive	inactive
Cc1cc(O)cc(Oc2cc(C)cc(O)c2)c1 [DIORCINOL]	54.3 (≈ 12.5 µg/mL)	100 (≈ 23 µg/mL)	27.2 (≈ 6.26 µg/mL)	100 (≈ 23 µg/mL)	100 (≈ 23 µg/mL)	> 10	> 10									
CC1(C)C=Cc2c(ccc3c2NC(=O)[C@@]32C[C@@]34NC(=O)[C@]5(CCCN5C3=O)C[C@H]4C2(C)C)O1 [NOTOAMIDE B]						> 10	> 10		inactive	inactive	inactive	inactive	inactive	inactive	inactive	inactive
C=CC(C)(C)[C@]1(C[C@@H]2NC(=O)[C@@H]3CCCN3C2=O)C(=O)Nc2c1ccc1c2C=CC(C)(C)O1 [NOTOAMIDE C]						> 10	> 10		inactive	inactive	inactive	inactive	inactive	inactive	inactive	inactive
C=CC(C)(C)[C@]1(C[C@@H]2NC(=O)[C@]3(O)CCCN3C2=O)C(=O)Nc2c1ccc1c2C=CC(C)(C)O1 [NOTOAMIDE M]						> 10	> 10		inactive	inactive	inactive	inactive	inactive	inactive	inactive	inactive
C=CC(C)(C)[C@]1(C[C@@H]2NC(=O)[C@]3(OC)CCCN3C2=O)C(=O)Nc2c1ccc1c2C=CC(C)(C)O1 [NOTOAMIDE Q]						> 10	> 10		inactive	inactive	inactive	inactive	inactive	inactive	inactive	inactive
CC1(C)C=Cc2c(ccc3c4c([nH]c23)C(C)(C)[C@@H]2C[C@]35CCCN3C(=O)[C@@]2(C4)NC5=O)O1 [STEPHACIDIN A]	> 100	> 100	14.5 (≈ 6.26 µg/mL)	> 100	> 100	> 10	> 10									

The next lines start with results.

MIC (Staphylococcus aureus) [µM]	MIC (Vibrio anguillarum) [µM]	MIC [1] [µM]	MIC (Pseudomonas putida) [µM]	SMILES	MIC (Vibrio parahaemolyticus) [µM]	IC50 (HL-60) [µM]	IC50 (K562) [µM]	Ratio [2]	growth inhibition (GI) (Vibrio parahaemolyticus)	growth inhibition (GI) (Staphylococcus aureus)	growth inhibition (GI) (Vibrio anguillarum)	growth inhibition (GI) [1]	growth inhibition (GI) (Pseudomonas putida)	growth inhibition (GI) (Bacillus cereus)	growth inhibition (GI) (Micrococcus)	growth inhibition (GI) (Escherichia coli)
100 (≈ 29 µg/mL)	100 (≈ 29 µg/mL)	> 100	> 100	COc1cc(C)cc(Oc2cc(C)cc(OC)c2O)c1O	> 100	> 10	> 10									
10.9 (≈ 3.14 µg/mL)	21.7 (≈ 6.26 µg/mL)	2.71 (≈ 0.781 µg/mL)	21.7 (≈ 6.26 µg/mL)	COC(=O)c1c(C)cc(Oc2cc(C)cc(O)c2)cc1O	21.7 (≈ 6.26 µg/mL)	> 10	5.94									
100 (≈ 68.3 µg/mL)	9.23 (≈ 6.3 µg/mL)	100 (≈ 68.3 µg/mL)	> 100	COC(=O)c1c(C)c(Br)c(Oc2c(Br)c(C)c(Br)c(O)c2Br)c(Br)c1O	> 100											
> 100	46 (≈ 12.5 µg/mL)	100 (≈ 27.2 µg/mL)	100 (≈ 27.2 µg/mL)	CC(=O)Oc1cc(C)cc(Oc2cc(C)cc(O)c2)c1	100 (≈ 27.2 µg/mL)											
> 100	> 100	> 100	> 100	CC(=O)Oc1cc(C)cc(Oc2cc(C)cc(OC(C)=O)c2)c1	> 100											
20.8 (≈ 6.25 µg/mL)	10.4 (≈ 3.12 µg/mL)	20.8 (≈ 6.25 µg/mL)	10.4 (≈ 3.12 µg/mL)	CCCCCOc1cc(C)cc(Oc2cc(C)cc(O)c2)c1	10.4 (≈ 3.12 µg/mL)											
100 (≈ 24.6 µg/mL)	100 (≈ 24.6 µg/mL)	100 (≈ 24.6 µg/mL)	100 (≈ 24.6 µg/mL)	Cc1cc(O)cc(Oc2cc(C)cc(O)c2O)c1 [CORDYOL C]	100 (≈ 24.6 µg/mL)	> 10	> 10									

Reference: ChEMBL document CHEMBL2331366, “Bioactive indole alkaloids and phenyl ether derivatives from a marine-derived Aspergillus sp. Fungus” (J Nat Prod, 2013)
